For test [1], the system named is Bacillus cereus. Nature of the test: Antimicrobial activity against Bacillus cereus at 100 ug/disk by disk diffusion assay. The class given is functional. Particulars: read-out: IZ. Put shortly:
(§1)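 Bacterial targets grown 24 h in nutrient broth. 0.6 mL of culture was spread on 9 cm nutrient agar plates and dried 1 h. Test samples in 10 µL MeOH were applied to 4 mm filter paper disks, air-dried 1 h and placed on the plates. Read-out was the inhibition zone diameter in mm.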
(In general: A growth-free zone around the sample is the usual read-out of agar diffusion tests.)

In test [2] the test system is Bacillus subtilis. Nature of the test: Antimicrobial activity against Bacillus subtilis at 100 ug/disk by disk diffusion assay. Type of test: functional. Particulars: read-out: IZ. Put shortly: as §1
In test [3] the test system is Escherichia coli. The test can be described thus: Antimicrobial activity against Escherichia coli at 100 ug/disk by disk diffusion assay. The class given is functional. Conditions: read-out: IZ. The method, boiled down: as §1
The test system of test [4] is Bacillus cereus. Nature of the test: Antimicrobial activity against Bacillus cereus by disk diffusion assay. The class given is functional, organism-based. Put shortly: as §1
The subject of test [5] is Bacillus subtilis. The test can be described thus: Antimicrobial activity against Bacillus subtilis by disk diffusion assay. The class given is functional, organism-based. Put shortly: as §1
In test [6] the test system is Escherichia coli. The test can be described thus: Antimicrobial activity against Escherichia coli by disk diffusion assay. Type of test: functional, organism-based. The method, boiled down: as §1
A further test concerns Botrytis cinerea. The test can be described thus: Antimicrobial activity against Botrytis cinerea by disk diffusion assay. Type of test: functional. The method, boiled down:
(§2)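 Filamentous fungal targets were tested on potato dextrose agar plates spread with 0.6 mL spore suspension (1 × 10^6 spores/mL) and dried 1 h. Samples in 10 µL MeOH were loaded on 4 mm paper disks, air-dried 1 h and laid on the plates. Activity was scored as inhibition zone size in mm.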

The next test concerns Colletotrichum fragariae. Nature of the test: Antimicrobial activity against Colletotrichum fragariae by disk diffusion assay. Type of test: functional. The method, boiled down: as §2
For test [7], the system named is Colletotrichum gloeosporioides. The test can be described thus: Antimicrobial activity against Colletotrichum gloeosporioides by disk diffusion assay. The class given is functional. Put shortly:
as §2

For a further test, the system named is Fusarium oxysporum. Nature of the test: Antimicrobial activity against Fusarium oxysporum by disk diffusion assay. The class given is functional. The method, boiled down: as §2
The subject of test [8] is Bacillus cereus. The test can be described thus: Antimicrobial activity against Bacillus cereus at 30 ug/disk by disk diffusion assay. Type of test: functional. Conditions: read-out: IZ. Put shortly: as §1
Test [9] deals with Bacillus subtilis. Nature of the test: Antimicrobial activity against Bacillus subtilis at 30 ug/disk by disk diffusion assay. Particulars: read-out: IZ. The class given is functional. The method, boiled down: as §1

Molecules are shown by their SMILES. The source made the active and inactive calls. No cut-off for these calls is given here. Where a SMILES comes first, the peptide text is derived from it. [ ]: non-standard residue; d: D form. The star is where a group is joined. Hyp = O=C(O)[C@@H]1C[C@@H](O)CN1; Decanoyl = CCCCCCCCCC(=O)*; X1 = CC(C)C[C@@H](CN)N*; Aib = CC(C)(N)C(=O)O

Regarding `CCCCCCCCCC(=O)N1C[C@H](O)C[C@H]1C(=O)N1C[C@H](O)C[C@H]1C(=O)N[C@H](C(=O)NC(C)(C)C(=O)N[C@@H](CCC(N)=O)C(=O)NC(C)(C)C(=O)N[C@H](C(=O)N[C@H](CN)CC(C)C)[C@@H](C)CC)C(C)C` [CICADAPEPTIN II] (Decanoyl-[Hyp][Hyp]V[Aib]Q[Aib]I-X1), the zone of inhibition at 100 µg/disc is 12 mm in the test on Bacillus cereus [1], 11 mm in the test with Bacillus subtilis [2] and 16 mm in the test on Escherichia coli [3].
`CCCCCCCCCC(=O)N1C[C@H](O)C[C@H]1C(=O)N1C[C@H](O)C[C@H]1C(=O)N[C@H](C(=O)NC(C)(C)C(=O)N[C@@H](CCC(N)=O)C(=O)NC(C)(C)C(=O)N[C@@H](CC(C)C)C(=O)N[C@H](CN)CC(C)C)C(C)C` [CICADAPEPTIN I] (Decanoyl-[Hyp][Hyp]V[Aib]Q[Aib]L-X1): the zone of inhibition at 100 µg/disc with Bacillus cereus [1] stood at 13 mm; in the test with Bacillus subtilis [2], 13 mm; in the test with Escherichia coli [3] it was 16 mm.
`CCCCCCC(=O)CCCCCC/C=C/C[C@@H](O)[C@H](O)[C@@](N)(CO)C(=O)O` [MYRIOCIN]: the result in the test on Bacillus cereus [4], in the test on Bacillus subtilis [5] and with Escherichia coli [6] was inactive. The “inhibition zone (IZ)” value in the test with Botrytis cinerea is listed as 28 mm; in the test with Colletotrichum fragariae, 14 mm; in [7], 8 mm; with Fusarium oxysporum it was 17 mm.
Regarding `CN(C)[C@@H]1C(O)=C(C(N)=O)C(=O)[C@@]2(O)C(O)=C3C(=O)c4c(O)cccc4[C@@](C)(O)[C@H]3C[C@@H]12` [TETRACYCLINE], the values for the zone of inhibition at 30 µg/disc with Bacillus cereus [8] and with Bacillus subtilis [9] were 29 mm and 18 mm, respectively.

The values are drawn from ChEMBL document CHEMBL1158684, “Cicadapeptins I and II: new Aib-containing peptides from the entomopathogenic fungus Cordyceps heteropoda” (2005).
